From ChEMBL document CHEMBL1671683, “Activity of linezolid in an in vitro pharmacokinetic-pharmacodynamic model using different dosages and Staphylococcus aureus and Enterococcus faecalis strains with and without a hypermutator phenotype” (Antimicrob Agents Chemother, 2010)

Key:
Enterococcus faecalis [1] = assay: Bactericidal activity against 1 hr peripheral compartment culture samples of Enterococcus faecalis Ef1497 MutM3 in two-compartment pharmacokinetic/pharmacodynamic model assessed as effect on bacterial count at 600 mg, bid administered as 0.5 hr infusion; type: functional
Outline: (§1)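 Two-compartment hollow-fibre model in cation-adjusted, protein-free MH broth, 37°C. Linezolid given as simulated 0.5-h infusion twice daily. Inoculum grown 18 h, concentrated 50-fold and placed in the peripheral compartment 3 h before t0. Peripheral samples at set times counted by dilution plating. First 10-fold dilution not plated, limiting detection to 2–3 log10 CFU/ml. Δlog CFU/ml taken from t0 count. Duplicates.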

[2] = Volume of distribution at steady state in two-compartment pharmacokinetic/pharmacodynamic model at 800 mg, bid administered as 0.5 hrs infusion; type: ADME, organism-based; settings: iv, read-out: Vdss
Staphylococcus aureus [3] = assay: Bactericidal activity against 12 hrs peripheral compartment culture samples of Staphylococcus aureus RN4220 MutS2 in two-compartment pharmacokinetic/pharmacodynamic model assessed as effect on bacterial count at 600 mg, bid administered as 0.5 hr infusion; type: functional
Outline: (§2)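 An 18-h culture concentrated 50-fold was injected into the peripheral compartment 3 h pre-sampling (~10^8 CFU/ml E. faecalis, 10^9 S. aureus). Counts came from dilution plating (detection limit 2–3 log10 CFU/ml), expressed as Δlog CFU/ml from treatment start. Run in duplicate.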

Enterococcus faecalis [4] = assay: AUBC (0 to 24 hrs) in Enterococcus faecalis Ef1497 MutM3 in two-compartment pharmacokinetic/pharmacodynamic model at 600 mg, bid administered as 0.5 hr infusion for 2 days; type: functional
Outline: (§3)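 Hollow-fibre two-compartment model in cation-adjusted, protein-free MH broth at 37°C. Human total-plasma linezolid profile simulated as 0.5-h infusion every 12 h for 48 h. Concentrated 18-h culture injected into the peripheral compartment 3 h before first sample, giving about 10^8 (E. faecalis) or 10^9 (S. aureus) CFU/ml. Viable counts by dilution plating over 0–24 h. Area indices calculated versus growth control curve. Duplicate runs.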

Staphylococcus aureus [5] = assay: Bactericidal activity against 24 hrs peripheral compartment culture samples of Staphylococcus aureus RN4220 in two-compartment pharmacokinetic/pharmacodynamic model assessed as effect on bacterial count at 600 mg, bid administered as 0.5 hr infusion; type: functional; outline: as §2
Enterococcus faecalis [6] = assay: AUBC (0 to 24 hrs) in Enterococcus faecalis Ef1497 MutM3 in two-compartment pharmacokinetic/pharmacodynamic model at 200 mg, bid administered as 0.5 hr infusion for 2 days; type: functional; outline: as §3
Enterococcus faecalis [7] = assay: Bactericidal activity against 24 hrs peripheral compartment culture samples of Enterococcus faecalis Ef1497 in two-compartment pharmacokinetic/pharmacodynamic model assessed as effect on bacterial count at 600 mg, bid administered as 0.5 hr infusion; type: functional; outline: as §2
Enterococcus faecalis [8] = assay: ABBC (0 to 24 hrs) in Enterococcus faecalis ATCC 29212 in two-compartment pharmacokinetic/pharmacodynamic model at 200 mg, bid administered as 0.5 hr infusion for 2 days; type: functional; outline: as §3
[9] = Total clearance in two-compartment pharmacokinetic/pharmacodynamic model at 800 mg, bid administered as 0.5 hr infusion over 24 hrs; type: ADME, organism-based; settings: in vivo, iv
[10] = test system: Staphylococcus aureus subsp. aureus RN4220; assay: ABBC (0 to 24 hrs) in Staphylococcus aureus RN4220 MutS2 in two-compartment pharmacokinetic/pharmacodynamic model at 600 mg, bid administered as 0.5 hr infusion for 2 days; outline: as §3
Enterococcus faecalis [11] = assay: AUBC (0 to 24 hrs) in Enterococcus faecalis Ef1497 in two-compartment pharmacokinetic/pharmacodynamic model at 600 mg, bid administered as 0.5 hr infusion for 2 days; type: functional; outline: as §3
[12] = AUC in healthy human at 600 mg, iv, bid administered as 0.5 hr infusion; type: ADME, organism-based; settings: plasma
[13] = Total clearance in two-compartment pharmacokinetic/pharmacodynamic model at 200 mg, bid administered as 0.5 hr infusion over 24 hrs; type: ADME, organism-based; settings: in vivo, iv
[14] = Tmax in two-compartment pharmacokinetic/pharmacodynamic model at 600 mg, bid administered as 0.5 hr infusion over 24 hrs; type: ADME, organism-based; settings: iv
Enterococcus faecalis [15] = assay: Bactericidal activity against 1 hr peripheral compartment culture samples of Enterococcus faecalis ATCC 29212 in two-compartment pharmacokinetic/pharmacodynamic model assessed as effect on bacterial count at 600 mg, bid administered as 0.5 hr infusion; type: functional; outline: as §1
[16] = Total clearance in two-compartment pharmacokinetic/pharmacodynamic model at 800 mg, bid administered as 0.5 hrs infusion; type: ADME, organism-based; settings: iv
[17] = Tmax in two-compartment pharmacokinetic/pharmacodynamic model at 800 mg, bid administered as 0.5 hrs infusion; type: ADME, organism-based; settings: iv
Outline: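 Two-compartment in vitro hollow-fibre model in cation-adjusted, protein-free Mueller-Hinton broth at 37°C. Human total-plasma linezolid profile simulated as 0.5-h infusion every 12 h for 48 h, computer-controlled syringe pump into central compartment. […] Peripheral samples assayed by validated HPLC-UV (quantification limit 0.39 μg/ml). Tmax read directly from concentration-time profiles. Run in duplicate.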

[18] = Apparent volume of distribution in two-compartment pharmacokinetic/pharmacodynamic model at 800 mg, bid administered as 0.5 hrs infusion; type: ADME, organism-based; settings: iv
[19] = Residual concentration at the end of the administration interval in two-compartment pharmacokinetic/pharmacodynamic model at 200 mg, bid administered as 0.5 hrs infusion; type: ADME; settings: iv, read-out: Drug uptake
Enterococcus faecalis [20] = assay: AUBC (0 to 24 hrs) in Enterococcus faecalis Ef1497 in two-compartment pharmacokinetic/pharmacodynamic model at 800 mg, bid administered as 0.5 hr infusion for 2 days; type: functional; outline: as §3
[21] = Cmax in two-compartment pharmacokinetic/pharmacodynamic model at 800 mg, bid administered as 0.5 hr infusion over 24 hrs; type: ADME, organism-based; set-up: dose 800 mg; settings: iv
Staphylococcus aureus [22] = assay: Bactericidal activity against 1 hr peripheral compartment culture samples of Staphylococcus aureus RN4220 MutS2 in two-compartment pharmacokinetic/pharmacodynamic model assessed as effect on bacterial count at 600 mg, bid administered as 0.5 hr infusion; type: functional; outline: as §1
[23] = AUC in two-compartment pharmacokinetic/pharmacodynamic model at 600 mg, bid administered as 0.5 hr infusion over 24 hrs; type: ADME; set-up: dose 600 mg, time < 24 hr; settings: in vivo, iv
Enterococcus faecalis [24] = assay: Bactericidal activity against 12.5 hrs peripheral compartment culture samples of Enterococcus faecalis Ef1497 MutM3 in two-compartment pharmacokinetic/pharmacodynamic model assessed as effect on bacterial count at 600 mg, bid administered as 0.5 hr infusion; type: functional; outline: as §2
[25] = test system: Staphylococcus aureus subsp. aureus RN4220; assay: T>MIC in Staphylococcus aureus RN4220 MutS2 in two-compartment pharmacokinetic/pharmacodynamic model at 600 mg, bid administered as 0.5 hr infusion for 2 days; type: functional
Enterococcus faecalis [26] = assay: Bactericidal activity against 13 hrs peripheral compartment culture samples of Enterococcus faecalis ATCC 29212 in two-compartment pharmacokinetic/pharmacodynamic model assessed as effect on bacterial count at 600 mg, bid administered as 0.5 hr infusion; type: functional; outline: as §2
[27] = Mean residence time in two-compartment pharmacokinetic/pharmacodynamic model at 200 mg, bid administered as 0.5 hr infusion over 24 hrs; type: ADME, organism-based; settings: in vivo, iv
[28] = Residual concentration at the end of the administration interval in two-compartment pharmacokinetic/pharmacodynamic model at 600 mg, bid administered as 0.5 hrs infusion; type: ADME; settings: iv, read-out: Drug uptake

Q: What does the source list for `CC(=O)NC[C@H]1CN(c2ccc(N3CCOCC3)c(F)c2)C(=O)O1` [LINEZOLID]?
A: log10CFU/ml (Enterococcus faecalis [1]): -0.01; Vd [2]: 104 L; log10CFU/ml (Staphylococcus aureus [3]): 0.21; AUBC (Enterococcus faecalis [4]): 217.1 log10CFU/ml.hr; log10CFU/ml (Staphylococcus aureus [5]): -0.17; AUBC (Enterococcus faecalis [6]): 212.2 log10CFU/ml.hr; log10CFU/ml (Enterococcus faecalis [7]): 0.35; ABBC (Enterococcus faecalis [8]): 5.11 log10CFU/ml.hr; clearance [9]: 228 mL/min; ABBC [10]: -2.27 log10CFU/ml.hr; AUBC (Enterococcus faecalis [11]): 215.6 log10CFU/ml.hr; AUC at 0.5 h [12]: 88100 ng·h/mL; clearance [13]: 252 mL/min; Tmax [14]: 30 min; log10CFU/ml (Enterococcus faecalis [15]): -0.12; clearance [16]: 287 mL/min; Tmax [17]: 30 min; Vd [18]: 124 L; concentration at 0.5 h [19]: 390 ng/mL; AUBC (Enterococcus faecalis [20]): 210.5 log10CFU/ml.hr; Cmax [21]: 19500 ng/mL; log10CFU/ml (Staphylococcus aureus [22]): 0.02; AUC at 24 h [23]: 35400 ng·h/mL; log10CFU/ml (Enterococcus faecalis [24]): 0.22; fT>MIC [25]: 66.6%; log10CFU/ml (Enterococcus faecalis [26]): 0.16; MRT [27]: 477 min; concentration at 0.5 h [28]: 1170 ng/mL
